In brackets after ≈: the same amount, converted by molar mass. Activity calls are given as the source filed them. The calls are words filed in the database; no cut-off is given here.

Assay type in all cases: functional
In assay [1] the test system is Bacillus cereus. Briefly: Antibacterial activity against Bacillus cereus ATCC 14579 after 24 hrs by microdilution technique. In a few lines: (§1)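 MIC by agar microdilution on Mueller-Hinton agar per NCCLS 1997. Bacteria subcultured overnight at 37 °C on MHA, Candida on SDA at 35 °C for 24-48 h, each passaged at least twice. Incubated 37 °C in humid chamber, read after 24 h.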
Background: In broth dilution the organism is exposed to a series of concentrations in liquid medium.

In assay [2] the test system is Bacillus cereus. Briefly: Antibacterial activity against Bacillus cereus ATCC 14579 at 10 mg/ml after 48 hrs by disc-diffusion method. The note with it: ATCC 14579, 48 h, read-out: DIZ. In a few lines:
(§2)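 Disc-diffusion reference: penicillin at 10 mg/mL on nutrient agar/Mueller-Hinton agar per Bauer method; inhibition zone diameter (mm) read after 48 h at 28 °C.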
(In general: In agar diffusion tests the substance spreads into inoculated agar from a disc or well.)

Assay [3] concerns Staphylococcus aureus. Briefly: Antibacterial activity against Staphylococcus aureus ATCC 12600 after 24 hrs by microdilution technique. In a few lines:
as §1

Assay [4] relates to Staphylococcus aureus. Briefly: Antibacterial activity against Staphylococcus aureus ATCC 12600 at 10 mg/ml after 48 hrs by disc-diffusion method. The note with it: ATCC 12600, 48 h, read-out: DIZ. The method in brief:
as §2

Assay [5] concerns Escherichia coli. Briefly: Antibacterial activity against Escherichia coli ATCC 11775 at 10 mg/ml after 48 hrs by disc-diffusion method. The note with it: DSM 30083 = JCM 1649, 48 h, read-out: DIZ. The method in brief:
as §2

For assay [6], the system named is Escherichia coli. Briefly: Antibacterial activity against Escherichia coli ATCC 11775 at 10 mg/disc after 48 hrs by disc-diffusion method. In a few lines:
(§3)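 Disc diffusion per Bauer method under NCCLS conditions on nutrient agar/Mueller-Hinton agar. Compound dissolved in sterile DMSO at 10 mg/mL, filtered 0.2 µm, stored frozen at -15 °C; 10 mg/disc in DMSO applied. DMSO control. Inhibition zone diameter measured in mm after 48 h incubation at 28 °C.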

In assay [7] the test system is Staphylococcus aureus. As to the kind of experiment: Antibacterial activity against Staphylococcus aureus ATCC 12600 at 10 mg/disc after 48 hrs by disc-diffusion method. In a few lines: as §3
The test system of assay [8] is Aspergillus flavus. Briefly: Antifungal activity against Aspergillus flavus ATCC 11495 after 24 hrs by microdilution technique.
Assay [9] has as its system Candida albicans. Briefly: Antifungal activity against Candida albicans ATCC 26555 at 10 mg/disc after 48 hrs by disc-diffusion method. The method in brief: as §3
Assay [10] relates to Radical scavenging activity. As to the kind of experiment: Antioxidant activity assessed as DPPH free radical scavenging activity after 20 mins by UV-visible spectrophotometric analysis. In a few lines: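 Kept in the dark at room temperature for 20 min, then absorbance read at 517 nm against DPPH blank, DMSO baseline. % scavenging = [(Ac−At)/Ac]×100; IC50 (µg/mL) from concentration plot; mean ± SEM, n=3, 8 replica each.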

Assay [11] deals with Bacillus cereus. Briefly: Antibacterial activity against Bacillus cereus ATCC 14579 at 10 mg/disc after 48 hrs by disc-diffusion method. In a few lines:
as §3

Assay [12] relates to Escherichia coli. As to the kind of experiment: Antibacterial activity against Escherichia coli ATCC 11775 after 24 hrs by microdilution technique. The method in brief:
as §1

For assay [13], the system named is Aspergillus flavus. Briefly: Antifungal activity against Aspergillus flavus ATCC 11495 at 10 mg/disc after 48 hrs by disc-diffusion method. In a few lines:
as §3

For assay [14], the system named is Candida albicans. As to the kind of experiment: Antifungal activity against Candida albicans ATCC 26555 after 24 hrs by microdilution technique. In a few lines:
as §1

In assay [15] the test system is Candida albicans. Briefly: Antifungal activity against Candida albicans ATCC 26555 at 50 ug/ml after 48 hrs by disc-diffusion method. The note with it: ATCC 26555, 48 h, read-out: DIZ.
Assay [16] concerns Aspergillus flavus. Briefly: Antifungal activity against Aspergillus flavus ATCC 11495 at 50 ug/ml after 48 hrs by disc-diffusion method. The following applies: ATCC 11495, 48 h, read-out: DIZ. In a few lines:
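Disc diffusion per Bauer et al., following NCCLS conditions, on nutrient agar or Mueller-Hinton agar. Compounds were dissolved in sterile DMSO at 10 mg/mL stock, filtered at 0.2 µm and stored frozen at -15 °C. Test discs carried 10 mg/disc in DMSO, and fluconazole reference was 50 µg/mL. After 48 h incubation at 28 °C, inhibition zone diameter was read in mm.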

Take `CC1(C)S[C@@H]2[C@H](NC(=O)Cc3ccccc3)C(=O)N2[C@H]1C(=O)O` [PENICILLIN G]: the MIC was 32 µg/mL (≈ 95.7 µM) in the assay on Bacillus cereus [1] (ATCC 14579, 24 h) and 16 µg/mL (≈ 47.8 µM) in the assay on Staphylococcus aureus [3] (ATCC 12600, 24 h). Besides, the zone of inhibition at 10000 µg/mL in the assay with Bacillus cereus [2] was determined as 13 mm; with Staphylococcus aureus [4] it was 16 mm; with Escherichia coli [5], 12 mm.

On to `Cc1nnc2c(C#N)c(-c3ccc(F)cc3)[nH]c(=S)n12`, for which the “diameter of the inhibition zone (DIZ)” value in the assay with Escherichia coli [6] (DSM 30083 = JCM 1649), in the assay with Staphylococcus aureus [7], in the assay on Candida albicans [9], in the assay with Bacillus cereus [11] and in the assay on Aspergillus flavus [13] was “inactive” throughout. The MIC entry with Aspergillus flavus [8], in the assay on Bacillus cereus [1], in the assay with Staphylococcus aureus [3], in the assay with Escherichia coli [12] (DSM 30083 = JCM 1649) and in the assay on Candida albicans [14] was “inactive” throughout. Besides, the Activity result in assay [10] is “Dose-dependent effect”. The IC50 in assay [10] is 72.03 µg/mL (≈ 252 µM).

As to `COc1cc(-c2[nH]c(=S)n3c(=O)c(=O)[nH]nc3c2C#N)cc(OC)c1OC`, the “diameter of the inhibition zone (DIZ)” value in the assay on Escherichia coli [6] (DSM 30083 = JCM 1649), in the assay on Candida albicans [9] and with Bacillus cereus [11] was “inactive” each time. In addition, the “diameter of the inhibition zone (DIZ)” value turned out to be 14 mm with Staphylococcus aureus [7] and 17 mm with Aspergillus flavus [13]. Besides, the MIC against Aspergillus flavus [8] (ATCC 11495, 24 h) came out at 16 µg/mL (≈ 41.3 µM); in the assay on Staphylococcus aureus [3] (ATCC 12600, 24 h) it was 32 µg/mL (≈ 82.6 µM). For the same compound, the MIC entry in the assay on Bacillus cereus [1], in the assay with Escherichia coli [12] (DSM 30083 = JCM 1649) and in the assay with Candida albicans [14] was “inactive” each time. The Activity entry in [10] was “Dose-dependent effect”. The IC50 in assay [10] was found to be 8.55 µg/mL (≈ 22.1 µM).

As to `COc1cc(-c2[nH]c(=S)n3c(C)nnc3c2C#N)cc(OC)c1OC`, the “diameter of the inhibition zone (DIZ)” value in the assay on Escherichia coli [6] (DSM 30083 = JCM 1649), in the assay on Staphylococcus aureus [7], in the assay on Candida albicans [9], in the assay on Bacillus cereus [11] and in the assay on Aspergillus flavus [13] was “inactive” in each case. Moreover, the MIC result in the assay on Aspergillus flavus [8], in the assay on Bacillus cereus [1], in the assay on Staphylococcus aureus [3], with Escherichia coli [12] (DSM 30083 = JCM 1649) and with Candida albicans [14] was “inactive” throughout. Also, the Activity result in assay [10] is “Dose-dependent effect”. Moreover, the IC50 in assay [10] was 31.15 µg/mL (≈ 87.2 µM).

As for `N#Cc1c(NN)nc(=S)[nH]c1-c1ccc(F)cc1`, the “diameter of the inhibition zone (DIZ)” value stood at 14 mm in the assay with Escherichia coli [6], 15 mm in the assay on Staphylococcus aureus [7], 12 mm with Bacillus cereus [11] and 13 mm in the assay with Aspergillus flavus [13]. For the same compound, the MIC against Aspergillus flavus [8] (ATCC 11495, 24 h) is 32 µg/mL (≈ 122 µM); against Bacillus cereus [1] (ATCC 14579, 24 h) it was 64 µg/mL (≈ 245 µM); in the assay with Staphylococcus aureus [3] (ATCC 12600, 24 h), 16 µg/mL (≈ 61.2 µM); with Escherichia coli [12] (DSM 30083 = JCM 1649, 24 h) it was 32 µg/mL (≈ 122 µM). The “diameter of the inhibition zone (DIZ)” value in the assay with Candida albicans [9] was “inactive”. Further, the Activity result in [10] was “Dose-dependent effect”. Also, the IC50 in assay [10] amounted to 15.24 µg/mL (≈ 58.3 µM). Besides, the MIC entry in the assay with Candida albicans [14] is “inactive”.

Take `OC(Cn1cncn1)(Cn1cncn1)c1ccc(F)cc1F` [FLUCONAZOLE]: the zone of inhibition at 50 µg/mL with Candida albicans [15] was 20 mm; with Aspergillus flavus [16] it was 21 mm. Besides, the MIC is 16 µg/mL (≈ 52.2 µM) in the assay on Aspergillus flavus [8] (ATCC 11495, 24 h) and 16 µg/mL (≈ 52.2 µM) against Candida albicans [14] (ATCC 26555, 24 h).

Regarding `COc1cc(-c2[nH]c(=S)nc(NN)c2C#N)cc(OC)c1OC`, the figures for the “diameter of the inhibition zone (DIZ)” value in the assay with Escherichia coli [6], with Staphylococcus aureus [7] and in the assay on Bacillus cereus [11] were 12 mm, 11 mm and 10 mm, respectively. The MIC result in the assay with Aspergillus flavus [8] and with Candida albicans [14] was “inactive” throughout. The MIC stood at 64 µg/mL (≈ 192 µM) against Bacillus cereus [1] (ATCC 14579, 24 h); 64 µg/mL (≈ 192 µM) against Staphylococcus aureus [3] (ATCC 12600, 24 h); 32 µg/mL (≈ 96 µM) against Escherichia coli [12] (DSM 30083 = JCM 1649, 24 h). Also, the “diameter of the inhibition zone (DIZ)” value in the assay with Candida albicans [9] and with Aspergillus flavus [13] was “inactive” throughout. The Activity entry in assay [10] is “Dose-dependent effect”. In addition, the IC50 in assay [10] amounted to 6.21 µg/mL (≈ 18.6 µM).

The term MIC denotes the lowest concentration that inhibits growth of the organism. Broadly, the IC50 is the concentration needed to halve the response being measured.

For the origin of these results see ChEMBL document CHEMBL2434844, “Synthesis, antimicrobial, antioxidant activities of novel 6-aryl-5-cyano thiouracil derivatives” (Eur J Med Chem, 2013).
